# Reference: ChEMBL document CHEMBL1122522, “Conformationally restricted retinoids” (1984)
# The source made the active and inactive calls. The rule behind the calls is not given here.
# What was measured:
# Mus musculus [1] = species on record: Mus musculus; assay: Percent decrease in average number of papillomas 0.17 at dose*-p<0.001; type: functional
# In short: (§1)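 Female Charles River CD-1 mice, 8 weeks old, in random groups of 25–30, were shaved 2 days before initiation with 200 nmol DMBA in acetone on the back. From 2 weeks on, 8.5 nmol TPA was applied twice weekly for 20 weeks. Retinoid in 0.2 mL acetone, or acetone alone for controls, was given 1 h before each TPA dose. Papillomas were counted weekly, and mean papillomas per mouse were compared with controls at 20 weeks.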
# Cricetinae gen. sp. [2] = assay: Activity of compound the was expressed as ratio of active hamster tracheal organ cultures(TOC) to the total cultures at 10e-10 M concentration; 15/15; type: functional, Cricetulus griseus, Trachea
# In short: (§2)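 Tracheal organ cultures came from vitamin A-deficient hamsters. Each culture was scored for reversal of keratinization and reported as active cultures out of total cultures at each retinoid concentration tested (10⁻⁸ to 10⁻¹² M). The protocol followed earlier published methods.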
# [3] = Mortality range in days at dose 20 umol/kg day; 6-8; type: functional, Mus musculus
# In short: (§3)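 Adult female Swiss mice (20–25 g) had chow and water ad libitum. The retinoid was homogenized as a suspension in aqueous 8% Cremophor EL plus 10% propylene glycol. It was given ip as 10 weekday injections over 14 days. Controls received vehicle alone. Survivors were weighed on days 1, 5, 10 and 15, and dates of death were recorded. Survival was scored at days 8 and 15.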
# Cricetinae gen. sp. [4] = assay: Activity of compound the was expressed as ratio of active hamster tracheal organ cultures(TOC) to the total cultures at 10e-11 M concentration; 15/15; type: functional, Cricetulus griseus, Trachea; in short: as §2
# Mus musculus [5] = species on record: Mus musculus; assay: Tested for relative activity in a 20-week anti-papilloma experiment in female CD-1 mice at dose 0.17 nmol; type: functional; in short: as §1
# Mus musculus [6] = species on record: Mus musculus; assay: Percent decrease in average number of papillomas 1.7 at dose*-p<0.001; type: functional; in short: as §1
# [7] = molecular target: T1, Ornithine decarboxylase (Mus musculus) (UniProt P00860); assay: Inhibition of the induction of ornithine decarboxylase in mouse epidermis by the tumor promoter 12-O-tetradecanoylphorbol-13-acetate (ODC) at dose 17 nmol*-p<0.001
# T1 sequence (whole entry): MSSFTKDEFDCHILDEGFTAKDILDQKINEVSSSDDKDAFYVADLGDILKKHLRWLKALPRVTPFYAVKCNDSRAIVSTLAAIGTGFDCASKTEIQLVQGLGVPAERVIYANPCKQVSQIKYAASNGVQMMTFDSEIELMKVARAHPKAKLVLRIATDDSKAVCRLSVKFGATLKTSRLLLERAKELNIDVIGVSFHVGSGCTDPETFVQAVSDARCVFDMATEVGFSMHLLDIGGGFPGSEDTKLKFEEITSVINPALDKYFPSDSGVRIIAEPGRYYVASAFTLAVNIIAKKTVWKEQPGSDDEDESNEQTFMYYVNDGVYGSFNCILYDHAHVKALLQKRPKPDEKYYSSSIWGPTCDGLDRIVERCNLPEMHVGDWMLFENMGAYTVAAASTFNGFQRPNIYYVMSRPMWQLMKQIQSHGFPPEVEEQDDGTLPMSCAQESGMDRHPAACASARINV
# Cricetinae gen. sp. [8] = assay: Activity of compound the was expressed as ratio of active hamster tracheal organ cultures(TOC) to the total cultures at 10e-12 M concentration; 6/15; type: functional, Cricetulus griseus, Trachea; in short: as §2
# [9] = Mortality range in days at dose 30 umol/kg day; 7-10; type: functional, Mus musculus; in short: as §3
# [10] = Percent survivors at dose 3.3 umol/kg day; type: functional, Mus musculus; in short: as §3
# [11] = Mortality range in days at dose 30 umol/kg day; 7-11; type: functional, Mus musculus; in short: as §3
# [12] = Percent survivors at dose 1.0 umol/kg day; type: functional, Mus musculus; in short: as §3
# Mus musculus [13] = species on record: Mus musculus; assay: Tested for relative activity in a 20-week anti-papilloma experiment in female CD-1 mice at dose 170 nmol;d- Animals died at 1-2 weeks; type: functional, organism-based; in short: as §1
# [14] = molecular target: T1, Ornithine decarboxylase (Mus musculus); assay: TInhibition of the induction of ornithine decarboxylase in mouse epidermis by the tumor promoter 12-O-tetradecanoylphorbol-13-acetate (ODC) at dose 1.7 nmol*-p<0.001
# [15] = Percent survivors at dose 10 umol/kg day; type: functional, Mus musculus; in short: as §3
# [16] = Percent survivors at dose 30 umol/kg day; type: functional, Mus musculus; in short: as §3
# Cricetinae gen. sp. [17] = assay: Molarity required to effect reversal of keratinization in 50% of cultures.; type: functional, Cricetulus griseus
# [18] = Mortality range in days at dose 30 umol/kg day; 10-15; type: functional, Mus musculus; in short: as §3
# Mus musculus [19] = species on record: Mus musculus; assay: Tested for relative activity in a 20-week anti-papilloma experiment in female CD-1 mice at dose 17 nmol; e-Animalsdied at 3-7 weeks; type: functional, organism-based; in short: as §1
# Mus musculus [20] = species on record: Mus musculus; assay: Tested for relative activity in a 20-week anti-papilloma experiment in female CD-1 mice at dose 1.7 nmol; type: functional; in short: as §1
# Cricetinae gen. sp. [21] = assay: Activity of compound the was expressed as ratio of active hamster tracheal organ cultures(TOC) to the total cultures at 10e-10 M concentration; 6/13; type: functional, Cricetulus griseus, Trachea; in short: as §2
# Cricetinae gen. sp. [22] = assay: Activity of compound the was expressed as ratio of active hamster tracheal organ cultures(TOC) to the total cultures at 10e-9 M concentration; 11/12; type: functional, Cricetulus griseus, Trachea; in short: as §2
# Cricetinae gen. sp. [23] = assay: Activity of compound the was expressed as ratio of active hamster tracheal organ cultures(TOC) to the total cultures at 10e-8 M concentration; 7/7; type: functional, Cricetulus griseus, Trachea; settings: at 0.01 µM
# Cricetinae gen. sp. [24] = assay: Activity of compound the was expressed as ratio of active hamster tracheal organ cultures(TOC) to the total cultures at 10e-11 M concentration; 1/5; type: functional, Cricetulus griseus, Trachea; in short: as §2
# [25] = molecular target: T1, Ornithine decarboxylase (Mus musculus); assay: Inhibition of the induction of ornithine decarboxylase in mouse epidermis by the tumor promoter 12-O-tetradecanoylphorbol-13-acetate (ODC) at dose 1.7 nmol; Inhibition not significant
# Cricetinae gen. sp. [26] = assay: Activity of compound the was expressed as ratio of active hamster tracheal organ cultures(TOC) to the total cultures at 10e-10 M concentration; 2/7; type: functional, Cricetulus griseus, Trachea; in short: as §2
# Cricetinae gen. sp. [27] = assay: Activity of compound the was expressed as ratio of active hamster tracheal organ cultures(TOC) to the total cultures at 10e-9 M concentration; 1/6; type: functional, Cricetulus griseus, Trachea; in short: as §2
# Cricetinae gen. sp. [28] = assay: Molarity required to effect reversal of keratinization in 50% of the cultures; type: functional, Cricetulus griseus
# In short: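 Tracheal organ cultures from vitamin A-deficient hamsters were scored for reversal of keratinization across a range of molar retinoid concentrations. The value is the concentration reversing keratinization in 50% of cultures, read from active/total culture counts.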
# [29] = molecular target: T1, Ornithine decarboxylase (Mus musculus); assay: Inhibition of the induction of ornithine decarboxylase in mouse epidermis by the tumor promoter 12-O-tetradecanoylphorbol-13-acetate (ODC) at dose 17 nmol; Inhibition not significant
structure (smiles),measurement,setting,value
C/C(=C\c1ccc(C(=O)O)cc1)c1ccc2c(c1)C(C)(C)CCC2(C)C,Decrease,Mus musculus [1],62.9%
same,Activity,Cricetinae gen. sp. [2],15%
same,Mortality range,[3],8 days
same,Activity,Cricetinae gen. sp. [4],15%
same,Activity,Mus musculus [5],73%
same,Decrease,Mus musculus [6],92.3%
same,inhibition,[7],91%
same,Activity,Cricetinae gen. sp. [8],6%
same,Mortality range,[9],10 days
same,Survivors at day 8,[10],97%
same,Survivors at day 15,[10],0%
same,Mortality range,[11],11 days
same,Survivors at day 8,[12],100%
same,Survivors at day 15,[12],30%
same,Activity,Mus musculus [13],inactive
same,inhibition,[14],89%
same,Survivors at day 8,[15],87%
same,Survivors at day 15,[15],0%
same,Survivors at day 8,[16],50%
same,Survivors at day 15,[16],0%
same,ED50,Cricetinae gen. sp. [17],1e-12
same,Mortality range,[18],15 days
same,Activity,Mus musculus [19],inactive
same,Activity,Mus musculus [20],50%
CC1=C(/C=C/c2ccc3cc(C(=O)O)ccc3c2)C(C)(C)CCC1,Activity,Cricetinae gen. sp. [21],6%
same,Activity,Cricetinae gen. sp. [22],92%
same,Activity,Cricetinae gen. sp. [23],7%
same,ED50,Cricetinae gen. sp. [17],1e-10
same,Activity,Cricetinae gen. sp. [24],1%
CCOC(=O)c1cccc(/C=C(C)/C=C/C2=C(C)CCCC2(C)C)c1,inhibition,[25],13%
same,Activity,Cricetinae gen. sp. [26],2%
same,Activity,Cricetinae gen. sp. [27],1%
same,ED50,Cricetinae gen. sp. [28],>1e-08
same,inhibition,[29],6%
